Screens as filed in PubChem.
KCNK9 inh: inhibitors of human KCNK9 two-pore domain potassium channel | AID 488922 | HEK293 KCNK9, FluxOR thallium flux fluorescence; hits give low values | hit rate 1.2% among 310,000 | B-score at 10 µM | Q9NPC2;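 active = ratio B-score over 3 SD below the library mean, with starting fluorescence within 5 SD of its mean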;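 also: negative B-score means less thallium flux so channel inhibition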
Target sequence (Q9NPC2 whole entry, looked up, the tested form may be a part): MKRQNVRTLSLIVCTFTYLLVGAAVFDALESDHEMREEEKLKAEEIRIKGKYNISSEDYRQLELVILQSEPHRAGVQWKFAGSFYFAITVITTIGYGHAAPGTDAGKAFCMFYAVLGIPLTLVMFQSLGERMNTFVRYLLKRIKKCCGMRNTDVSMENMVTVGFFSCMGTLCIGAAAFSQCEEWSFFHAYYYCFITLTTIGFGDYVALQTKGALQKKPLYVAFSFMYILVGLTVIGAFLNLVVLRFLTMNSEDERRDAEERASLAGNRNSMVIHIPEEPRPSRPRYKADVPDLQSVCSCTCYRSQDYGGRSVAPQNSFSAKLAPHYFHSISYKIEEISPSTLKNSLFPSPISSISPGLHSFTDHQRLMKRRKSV
hERG protect: shields human hERG channel from block by proarrhythmic agents | Q12809 | activation (rescue from dofetilide block), less the hit threshold, % at 10 µM | hit rate 0.51% among 310,000 | AID 1511 | CHO-hERG, FluxOR thallium flux, dofetilide IC70 present;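 active = activation above the mean of controls blocked by dofetilide plus 5 SD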;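 also: thallium influx through hERG after potassium depolarization seen as dye fluorescence rise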
Kir21 block: inhibitors of mouse Kir2.1 inward-rectifier potassium channel; P35561; HEK293-Kir2.1, FluxOR thallium flux fluorescence; hits give low values; B-score at 10 µM; hit rate 0.85% among 310,000; AID 1672;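 active = fluorescence ratio B-score at or below minus 3 SD of library scores, with starting-brightness B-score within 2 SD, cut at about -4.2 in these data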;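 also: channel flux triggered by added potassium and thallium sulfate stimulus; B-score of peak minus minimum fluorescence over baseline after thallium stimulus; more negative B-score means stronger Kir2.1 block with less thallium influx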
KCNQ1 inh: human KCNQ1 channel inhibition; AID 2642; B-score at 10 µM; hit rate 1.3% among 310,000; P51787; CHO-K1 KCNQ1, FluxOR thallium flux fluorescence; hits give high values;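 active = compounds whose thallium flux B-score, printed positive for inhibition, exceeds three library SD while starting fluorescence stays within three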;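 also: channel opened by potassium depolarization with thallium stimulus after 20 min compound exposure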
KCNQ1 pot: potentiators or activators of human KCNQ1 potassium channel | P51787 | CHO-K1 KCNQ1, thallium flux FluxOR fluorescence; hits give high values | B-score at 10 µM | hit rate 0.35% among 310,000 | AID 2648;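 active = fluorescence ratio B-score, a plate-corrected score, at least three library SD, with initial intensity B-score within 5 SD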
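assay system = CHO-K1 cells stably expressing KCNQ1 | medium = assay buffer, equal DMSO in all wells | timing = 37 °C overnight plating, 90-min dark dye load, 20-min compound pretreatment | measured by = kinetic FluxOR thallium fluorescence, 10-s 1-Hz baseline, 110-s post-stimulus read | measure = fluorescence change relative to baseline, converted to B score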
KCNK3 block: human KCNK3 channel inhibition, primary screen | hit rate 0.84% among 340,000 | B-score at 10 µM | CHO-KCNK3 thallium flux, FluxOR fluorescence; hits give low values | O14649;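 active = B-score under library mean minus 4 SD, starting fluorescence ratio at most library mean plus 5 SD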;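 also: more negative B-score means stronger inhibition of thallium flux through KCNK3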
An asterisk follows results filed as active; i = inactive; x = no result given. Hits are enriched below; roughly 3.7% of the tested compounds scored in any of these assays.

SMILES	KCNK9 inh	hERG protect	Kir21 block	KCNQ1 inh	KCNQ1 pot	KCNK3 block
Cc1ccc(CCNC(=O)C2CCCN(S(=O)(=O)N3CC(C)CC(C)C3)C2)cc1 (stereo unspecified)	i	-5	-0.7	i	i	i
CSc1nc2c(c(=O)[nH]1)C(c1ccc(F)cc1)CC(=O)N2 (stereo unspecified)	i	12*	-0.14	i	i	i
CCOc1ccc(NC(=O)CSc2nc3ccccc3nc2N2CC(C)OC(C)C2)cc1 (stereo unspecified)	i	-7	0.31	i	i	i
O=S(=O)(c1ccc(SCc2ccccc2F)nc1)N1CCCC1	x	x	x	x	x	i
CCN(CC(=O)NCc1ccc(Cl)cc1)C(=O)CCc1ccccc1O	i	-2	-1.1	i	i	i
CN(C)c1ccc(N=Cc2ccco2)cc1	x	x	x	x	x	i
Nc1c(S(=O)(=O)c2cccs2)c2nc3ccccc3nc2n1Cc1cccs1	i	-6	-0.72	i	i	i
COc1ccc(C2CC(=O)Oc3c(C(CCN4CCCC(C)C4)c4ccc(N(C)C)cc4)c(OC)cc(OC)c32)cc1 (stereo unspecified)	i	-10	0.53	7*	i	i
COc1ccc([N+](=O)[O-])cc1Nc1c2ccccc2nc2ccccc12	i	-8	-1.6	8*	i	i
CC(OC(=O)c1c[nH]c2ccccc12)C(=O)N1CCCC1 (stereo unspecified)	x	x	x	x	x	i
O=C(Cn1c(=O)oc2cc(S(=O)(=O)N3CCCCCC3)ccc21)NC1CCCCC1	i	-7	0.24	i	i	i
COc1cc(C(=O)NCc2ccc(S(N)(=O)=O)cc2)ccc1OCC(=O)N1CCOCC1	x	x	x	x	x	i
CCC1CCCCN1c1nc(-c2cccc(OC)c2O)nc2ccccc12 (stereo unspecified)	-7.6*	-17	0.5	i	i	i
Cc1nc(SC(C)C(=O)c2c(N)n(C)c(=O)n(C)c2=O)c2c(C)c(C)sc2n1 (stereo unspecified)	i	-6	-1.5	i	14*	i
O=C(NC(=S)N1CCN(c2ccc(O)cc2)CC1)c1cccs1	i	-10	-1.2	i	i	i
COc1cc(CCC(=O)OCC(=O)NCc2ccc(Cl)cc2)cc(OC)c1OC	i	-4	-4.4*	i	i	i
CCOC(=O)CN1C=C(c2ccc3ccccc3n2)C(C[N+](=O)[O-])c2ccccc21 (stereo unspecified)	i	-26	-4.6	11*	i	i
CCOC(=O)C(=Cc1ccc2c(c1)OCO2)c1ccccc1	x	x	x	x	x	-9.8*
COc1ccc(S(=O)(=O)Nc2nc3ccccc3s2)cc1OC	i	4.7*	-1	i	i	i
N#Cc1cccc(C#N)c1Oc1ccc(N)cc1	-6.8*	-4	-0.24	i	i	i
CCOc1ccc(/C=N/NC(=O)NC23CC4CC(CC(C4)C2)C3)cc1O	i	-21	-0.06	9*	i	i
Nc1nc(=S)[nH]c2c1C1(CCCC1)Cc1ccccc1-2	i	6.1*	-1.5	i	i	i
O=C(/C=C/c1cn(CC(O)CN2CCOCC2)c2ccccc12)c1cccs1 (stereo unspecified)	i	-23	-3	6*	i	x
NS(=O)(=O)c1ccc(NC(=S)Nc2ccc(OCc3ccccc3)cc2)cc1	i	-4	2.5	i	30*	i
CS(=O)(=O)N(CCc1ccccc1)CC(=O)Nc1ccc2c(c1)OCO2	-7.9*	-8	0.09	i	i	i
SMILES	KCNK9 inh	hERG protect	Kir21 block	KCNQ1 inh	KCNQ1 pot	KCNK3 block
Cc1nc(SCC(=O)NCC2CCCO2)c2c3c(sc2n1)CCCC3 (stereo unspecified)	i	15*	-0.39	i	13*	i
C=C(CCO)C1=CCN(S(=O)C(C)(C)C)[C@H]1CCO (stereo partly specified)	x	x	x	x	x	i
CC(C)NCCCCOc1ccccc1-c1ccccc1	i	-2	-5.6*	i	i	x
CCOc1ncccc1C(=O)OCC(=O)NCCCc1ccccc1	x	x	x	x	x	i
CCOC(=O)C1=C(C)N=C2SCCC(=O)N2[C@@H]1c1cccs1	i	-5	-4.3*	i	i	i
N#Cc1ccc(-c2cccnc2)nc1SCc1ccc(Cl)c(Cl)c1	i	-4	3	i	i	i
O=C(c1ccccc1)C(Nc1ccccn1)c1ccccc1 (stereo unspecified)	-7*	-13	-1.7	i	i	i
CC(=O)c1cccc(NC(=S)NCCCCc2ccccc2)c1	i	-9	-1.4	6*	i	i
O=S(=O)(c1ccccc1)N1CCN(Cc2c(O)ccc3ccccc23)CC1	x	x	x	x	x	i
CN(C)CCNC(=O)/C(=C/c1ccc(-c2cccc(Cl)c2)o1)NC(=O)c1ccccc1	i	-19	-4.6*	i	i	i
Cc1ccccc1CN1CCN(Cc2cc(=O)c3ccccc3[nH]2)CC1CCO (stereo unspecified)	i	-7	1.2	i	i	i
CC(C)c1ccc2c(c1)CCC1C(C)(CN)CCCC21C (stereo unspecified)	i	-12	-6.1*	9*	i	i
Cc1ccc(CN2CCc3c(OCC(=O)Nc4cccc(C)c4C)cccc3C2=O)cc1	i	-16	1.3	i	i	x
CCOC(=O)C1(Cc2cccc(F)c2)CCN(C(=O)Cn2cnnn2)CC1	i	-11	0.52	i	i	i
O=C1CC(O)(C(F)(F)F)Oc2c1ccc1ccccc21 (stereo unspecified)	i	6.8*	0.51	i	8*	i
CCOC(=O)Cc1nnc(NC(=O)C(CC)Sc2nnc3c4ccccc4n(C)c3n2)s1 (stereo unspecified)	i	-7	-0.28	i	i	i
O=C(c1cccc2c1-c1ccccc1C2)N1CCCCC1	i	-5	1.3	i	i	i
Cc1ccc(S(=O)(=O)n2nccc2-c2c(-c3ccccc3)noc2C)cc1	-7.2*	-5	0.47	i	i	i
COc1cc(C2/C(=C(\O)c3ccc4c(c3)OCCO4)C(=O)C(=O)N2Cc2ccco2)cc(OC)c1OC (stereo unspecified)	i	-9	0.1	i	i	i
Cc1c(NS(=O)(=O)c2cccc(C(=O)Nc3cccc(F)c3)c2)c(=O)n(-c2ccccc2)n1C	x	x	x	x	x	i
O=[N+]([O-])c1ccc(N2CCC(=NOCc3ccc(Cl)cc3)CC2)cc1	i	-18	-1.9	6*	i	i
COc1cccc(Nc2nc(-c3cccs3)nc3ccccc23)c1	i	-10	0.73	i	i	i
C=CCn1c(O)c(N=NC(=S)Nc2ccccc2F)c2cc(S(=O)(=O)N3CCOCC3)ccc21	i	5.9*	-0.01	i	10*	i
CCOC(=O)CCCNC(=O)CSc1nc2ccc(OCC)cc2[nH]1	i	7.2*	1.5	i	i	i
COc1ccc(C(c2c(C)n(C)n(-c3ccccc3)c2=O)c2c(C)n(C)n(-c3ccccc3)c2=O)c(OC)c1OC	i	-7	-0.05	i	i	i
